Measurements from ChEMBL document CHEMBL5712899, “WDR5 supports colon cancer cells by promoting methylation of H3K4 and suppressing DNA damage” (2018).
Calls of active or inactive are those of the source. No cut-off for these calls is given here.

Columns and labels:
SW480 = experiment: Inhibition of colony formation in human SW480 cells assessed as decrease in number of colonies at 10 uM incubated for 10 to 14 days; type: functional, cell-based; details: time 10-14 day
Method in brief: (§1)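 Colony assay in 24-well plates with compound for 10–14 days, diluted from 10 mM DMSO stock to a final 0.1% DMSO (vehicle control). Colony number and average colony size quantified per line. Unpaired two-sided t-test.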

HCT-116 [1] = experiment: Inhibition of colony formation in human HCT-116 cells assessed as decrease in colony size at 10 uM incubated for 10 to 14 days; type: functional, cell-based; details: time 10-14 day; method in brief: as §1
RKO [2] = experiment: Cell cycle arrest in human RKO cells assessed as increase in G1-phase cell population at 10 uM measured after 48 hrs by propidium iodide staining based flow cytometry; type: functional
Method in brief: (§2)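 Fixed overnight at −20 °C in ice-cold 70% ethanol after collecting adherent and nonadherent cells. Rehydrated in PBS for 15 min at 37 °C, then PI-stained for 8–15 h. Read on an LSR II flow cytometer with cell-cycle modelling for phase percentages. Compound added from 10 mM DMSO stock diluted 1:1000 into pre-warmed medium (0.1% DMSO vehicle control). Unpaired two-sided t-test.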

T84 [3] = experiment: Inhibition of colony formation in human T84 cells assessed as decrease in colony size at 10 uM incubated for 10 to 14 days; type: functional, cell-based; details: time 10-14 day; method in brief: as §1
SW-620 [4] = experiment: Inhibition of colony formation in human SW620 cells assessed as decrease in colony size at 10 uM incubated for 10 to 14 days; type: functional, cell-based; details: time 10-14 day; method in brief: as §1
RKO [5] = experiment: Induction of apoptosis in human RKO cells assessed as late apoptotic cells at 10 uM measured after 48 hrs by Annexin V/Propidium iodide staining based flow cytometry (reference value: 6.58%); type: functional
SW-620 [6] = experiment: Induction of apoptosis in human SW620 cells assessed as late apoptotic cells at 10 uM measured after 48 hrs by Annexin V/Propidium iodide staining based flow cytometry (reference value: 10.3%); type: functional
[7] = Inhibition of RBBP5 interaction with flag-tagged human WDR5 expressed in HEK293T cells assessed as endogenous RBBP5 level at 10 uM measured after 5 hrs by co-immunoprecipitation assay relative to control; set-up: scale not given: the % may be the effect or the level left; details: condition malignant colon neoplasm
HCT-116 [8] = experiment: Induction of apoptosis in human HCT-116 cells assessed as early apoptotic cells at 10 uM measured after 48 hrs by Annexin V/Propidium iodide staining based flow cytometry (reference value: 19.4%); type: functional
LoVo [9] = experiment: Inhibition of colony formation in human LoVo cells assessed as decrease in number of colonies at 10 uM incubated for 10 to 14 days; type: functional, cell-based; details: time 10-14 day; method in brief: as §1
SW-620 [10] = experiment: Cytotoxicity against human SW620 cells assessed as reduction in cell viability at 10 uM for 72 hrs by Alamar Blue assay relative to control; type: functional
Method in brief: (§3)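 Cells grown in DMEM with 10% FBS and treated 72 h with compound diluted 1:1000 from 10 mM DMSO stock (final 0.1% DMSO, vehicle control). alamarBlue added at 100 μL per mL medium for 1–3 h at 37 °C, then fluorescence read. Values background-subtracted against cell-free wells and normalized to control set to 1. Shown ± SD; unpaired two-sided t-test.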

SW-620 [11] = experiment: Inhibition of colony formation in human SW620 cells assessed as decrease in number of colonies at 10 uM incubated for 10 to 14 days; type: functional, cell-based; details: time 10-14 day; method in brief: as §1
HCT-116 [12] = experiment: Induction of apoptosis in human HCT-116 cells assessed as necrotic cells at 10 uM measured after 48 hrs by Annexin V/Propidium iodide staining based flow cytometry (reference value: 0.67%); type: functional
RKO [13] = experiment: Inhibition of colony formation in human RKO cells assessed as decrease in colony size at 10 uM incubated for 10 to 14 days; type: functional, cell-based; details: time 10-14 day; method in brief: as §1
SW-620 [14] = experiment: Induction of apoptosis in human SW620 cells assessed as necrotic cells at 10 uM measured after 48 hrs by Annexin V/Propidium iodide staining based flow cytometry (reference value: 0.87%); type: functional
RKO [15] = experiment: Inhibition of colony formation in human RKO cells assessed as decrease in number of colonies at 10 uM incubated for 10 to 14 days; type: functional, cell-based; details: time 10-14 day; method in brief: as §1
SW-620 [16] = experiment: Induction of apoptosis in human SW620 cells assessed as early apoptotic cells at 10 uM measured after 48 hrs by Annexin V/Propidium iodide staining based flow cytometry (reference value: 4.03%); type: functional
RKO [17] = experiment: Induction of apoptosis in human RKO cells assessed as necrotic cells at 10 uM measured after 48 hrs by Annexin V/Propidium iodide staining based flow cytometry (reference value: 0.54%); type: functional
LoVo [18] = experiment: Inhibition of colony formation in human LoVo cells assessed as decrease in colony size at 10 uM incubated for 10 to 14 days; type: functional, cell-based; details: time 10-14 day; method in brief: as §1
HCT-116 [19] = experiment: Cytotoxicity against human HCT-116 cells assessed as decrease in cell viability at 10 uM for 72 hrs by Alamar Blue assay; type: functional, cell-based; method in brief: as §3
RKO [20] = experiment: Induction of apoptosis in human RKO cells assessed as viable cells at 10 uM measured after 48 hrs by Annexin V/Propidium iodide staining based flow cytometry (Rvb =76.1%); type: functional; details: read-out: Activity
SW-620 [21] = experiment: Cell cycle arrest in human SW620 cells assessed as increase in G1-phase cell population at 10 uM measured after 48 hrs by propidium iodide staining based flow cytometry; type: functional; method in brief: as §2
T84 [22] = experiment: Inhibition of colony formation in human T84 cells assessed as decrease in number of colonies at 10 uM incubated for 10 to 14 days; type: functional, cell-based; details: time 10-14 day; method in brief: as §1
T84 [23] = experiment: Cytotoxicity against human T84 cells assessed as reduction in cell viability at 10 uM for 72 hrs by Alamar Blue assay relative to control; type: functional; method in brief: as §3
HCT-116 [24] = experiment: Induction of apoptosis in human HCT-116 cells assessed as viable cells at 10 uM measured after 48 hrs by Annexin V/Propidium iodide staining based flow cytometry (reference value: 62.7%); type: functional; details: read-out: Activity
SW-620 [25] = experiment: Induction of apoptosis in human SW620 cells assessed as viable cells at 10 uM measured after 48 hrs by Annexin V/Propidium iodide staining based flow cytometry (Rvb =84.8%); type: functional; details: read-out: Activity
RKO [26] = experiment: Induction of apoptosis in human RKO cells assessed as early apoptotic cells at 10 uM measured after 48 hrs by Annexin V/Propidium iodide staining based flow cytometry (reference value: 16.7%); type: functional
HCT-116 [27] = experiment: Induction of apoptosis in human HCT-116 cells assessed as late apoptotic cells at 10 uM measured after 48 hrs by Annexin V/Propidium iodide staining based flow cytometry (reference value: 17.2%); type: functional
RKO [28] = experiment: Cytotoxicity against human RKO cells assessed as decrease in cell viability at 10 uM measured after 72 hrs by Alamar Blue assay; type: functional, cell-based; method in brief: as §3

**Q.** Which results are given for CN1CCN(c2ccc(-c3cccc(CN4CCOCC4)c3)cc2NC(=O)c2c[nH]c(=O)cc2C(F)(F)F)CC1?
**A.** inhibition (SW480): Active; inhibition (HCT-116 [1]): Active; Activity (RKO [2]): Active; inhibition (T84 [3]): Active; inhibition (SW-620 [4]): Active; Activity (RKO [5]): 4.3%; Activity (SW-620 [6]): 10.3%; Activity [7]: <20%; Activity (HCT-116 [8]): 22.2%; inhibition (LoVo [9]): inactive; Activity (SW-620 [10]): 50%; inhibition (SW-620 [11]): Active; Activity (HCT-116 [12]): 1.36%; inhibition (RKO [13]): inactive; Activity (SW-620 [14]): 0.43%; inhibition (RKO [15]): Active; Activity (SW-620 [16]): 8.01%; Activity (RKO [17]): 0.18%; inhibition (LoVo [18]): inactive; Activity (HCT-116 [19]): Active; viability at 10 µM (RKO [20]): 68.5%; Activity (SW-620 [21]): Active; inhibition (T84 [22]): Active; Activity (T84 [23]): 50%; viability at 10 µM (HCT-116 [24]): 46.1%; viability at 10 µM (SW-620 [25]): 81.3%; Activity (RKO [26]): 27%; Activity (HCT-116 [27]): 30.4%; Activity (RKO [28]): Active
